The record followed here is ChEMBL document CHEMBL2157882, “Structure-activity relationship study of pyrimido[1,2-c][1,3]benzothiazin-6-imine derivatives for potent anti-HIV agents” (Bioorg Med Chem, 2012).

The subject of one data set is HeLa. Briefly: Cytotoxicity against human HeLa cells expressing CD4/CCR5 at 10 uM. The format is cell-based.
For data set [1], the system named is Human immunodeficiency virus 1. Briefly: Antiviral activity against HIV 1 in HeLa-CD4/CCR5 cells assessed as inhibition of viral infectivity after 48 hrs by MAGI assay. The format is functional, organism-based. The note with it: Human immunodeficiency virus 1, MAGI-CCR5, 48 h. In a few lines: (§1)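 HeLa-CD4/CCR5-LTR/β-gal target cells at 10⁴ cells/well, plated the day before infection; inoculated with virus at 60 MAGI U/well and cultured with graded compound concentrations in fresh medium. After 48 h, X-Gal-stained blue cells were counted per well. EC50 (50% block of infection) was interpolated from the two concentrations bracketing 50% inhibition; three independent experiments.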

A short description of data set [2]: Cytotoxicity against human HeLa cells expressing CD4/CCR5. The format is cell-based.
Data set [3] in a line: Therapeutic index, ratio of CC50 for HeLa-CD4/CCR5 cells to EC50 for HIV 1 in HeLa-CD4/CCR5 cells assessed as inhibition of viral infectivity. The note with it: human, read-out: Ratio CC50/EC50. The data set is classed as cell-based.
Data set [4] deals with Human immunodeficiency virus 2. In words: Antiviral activity against HIV 2 ROD in HeLa-CD4/CCR5 cells assessed as inhibition of viral infectivity after 48 hrs by MAGI assay. The data set is classed as functional, organism-based. Particulars: Human immunodeficiency virus 2, ISOLATE ROD, MAGI-CCR5, 48 h. In a few lines: as §1
Data set [5] has as its system Human immunodeficiency virus 2. In words: Antiviral activity against HIV 2 EHO in HeLa-CD4/CCR5 cells assessed as inhibition of viral infectivity after 48 hrs by MAGI assay. The note with it: Human immunodeficiency virus 2, EHO, MAGI-CCR5, 48 h. The format is functional, organism-based. In outline:
as §1

Data set [6] relates to Human immunodeficiency virus 1. Briefly: Antiviral activity against HIV 1 BaL in HeLa-CD4/CCR5 cells assessed as inhibition of viral infectivity after 48 hrs by MAGI assay. The data set is classed as functional, organism-based. Particulars: Human immunodeficiency virus 1, BaL, MAGI-CCR5, 48 h. In a few lines:
as §1

For data set [7], the system named is Human immunodeficiency virus 1. In words: Antiviral activity against HIV 1 NL4-3 in HeLa-CD4/CCR5 cells assessed as inhibition of viral infectivity after 48 hrs by MAGI assay. The data set is classed as functional, organism-based. The note with it: Human immunodeficiency virus 1, NL4-3, MAGI-CCR5, 48 h. In a few lines: as §1
In data set [8] the test system is Human immunodeficiency virus 2. In words: Ratio of PD 404182 EC50 to compound EC50 for HIV 2 ROD in HeLa-CD4/CCR5 cells assessed as inhibition of viral infectivity after 48 hrs by MAGI assay. The format is functional, ISOLATE ROD.
The test system of data set [9] is Human immunodeficiency virus 2. Briefly: Ratio of PD 404182 EC50 to compound EC50 for HIV 2 EHO in HeLa-CD4/CCR5 cells assessed as inhibition of viral infectivity after 48 hrs by MAGI assay. The data set is classed as functional.
For data set [10], the system named is Human immunodeficiency virus 1. Briefly: Ratio of PD 404182 EC50 to compound EC50 for HIV 1 BaL in HeLa-CD4/CCR5 cells assessed as inhibition of viral infectivity after 48 hrs by MAGI assay. The format is functional.
In data set [11] the test system is Human immunodeficiency virus 1. In words: Ratio of PD 404182 EC50 to compound EC50 for HIV 1 NL4-3 in HeLa-CD4/CCR5 cells assessed as inhibition of viral infectivity after 48 hrs by MAGI assay. The data set is classed as functional.

Take `N=C1Sc2cc(-c3ccc4[nH]cc(C(=O)C(F)(F)F)c4c3)ccc2C2=NCCCN12`: the Activity result in the data set on HeLa is given as “Toxic”. Besides, the EC50 in data set [1] was more than 1000 nM.
Regarding `N=C1Sc2cc(-c3ccc4c(C(=O)C(F)(F)F)c[nH]c4c3)ccc2C2=NCCCN12`, the Activity result in the data set with HeLa is “Toxic”. Further, in [1], the EC50 was more than 1000 nM.
On to `N=C1Sc2cc(-c3cc4ccccc4s3)ccc2C2=NCCCN12`, for which the EC50 in data set [1] amounted to 260 nM.
As for `N=C1Sc2cc(-c3cccc(-c4ccccc4)c3)ccc2C2=NCCCN12`, the EC50 in data set [1] turned out to be 1350 nM.
On to `N=C1Sc2cc(-c3ccc(C(N)=O)cc3)ccc2C2=NCCCN12`, for which the concentration giving a half-maximal response (EC50) in data set [1] turned out to be 8710 nM.
Same read-out and setting: to `N=C1Sc2cc(-c3ccc4ccccc4c3)ccc2C2=NCCCN12` belongs 200 nM; to `COc1ccc(CN2CCC3(CC2)CN=C2c4ccc(Br)cc4SC(=N)N2C3)cc1`, 1450 nM; to `N=C1Sc2cc(-c3cccc(O)c3)ccc2C2=NCCCN12`, 2620 nM.
On the same count and under the same terms, next, `N=C1Sc2cc(-c3ccccc3-c3ccccc3)ccc2C2=NCCCN12`: 320 nM.
Still for that read-out and setting: next, `N=C1Sc2cc(-c3ccncc3)ccc2C2=NCCCN12`: 540 nM; `N#Cc1cccc(-c2ccc3c(c2)SC(=N)N2CCCN=C32)c1`: 1170 nM; `COc1ccc(-c2ccc3c(c2)SC(=N)N2CCCN=C32)cc1Cl`: 320 nM.
With `N=C1Sc2cc(-c3ccc4ncccc4c3)ccc2C2=NCCCN12`, in data set [1], the EC50 turned out to be 250 nM.
Still for that read-out and setting: to `N=C1Sc2cc(-c3ccc([N+](=O)[O-])cc3)ccc2C2=NCCCN12` belongs 460 nM; to `N=C1Sc2cc(-c3ccco3)ccc2C2=NCCCN12`, 260 nM.
Regarding `N=C1Sc2cc(-n3cccn3)ccc2C2=NCCCN12`, the EC50 in [1] stood at 420 nM.
Regarding `N=C1Sc2cc(-c3ccc4c(c3)OCCO4)ccc2C2=NCCCN12`, the EC50 in data set [1] was determined as 260 nM.
On the same count and under the same terms, to `CC(=O)N1CCC2(CC1)CN=C1c3ccc(Br)cc3SC(=N)N1C2` belongs 2740 nM; to `N=C1Sc2cc(-c3ccccc3)ccc2C2=NCCCN12`, 240 nM; to `N=C1Sc2cc(-c3cccc([N+](=O)[O-])c3)ccc2C2=NCCCN12`, 1260 nM.
On to `COc1cccc(-c2ccc3c(c2)SC(=N)N2CCCN=C32)c1`, for which the EC50 in data set [1] was determined as 150 nM.
For the compound `N=C1Sc2cc(-c3ccsc3)ccc2C2=NCCCN12`, the EC50 in data set [1] amounted to 220 nM.
On to `COC(=O)c1cccc(-c2ccc3c(c2)SC(=N)N2CCCN=C32)c1`, for which the EC50 in data set [1] worked out at 390 nM.
In data set [2], `N=C1Sc2ccccc2C2=NCCCN12` yielded a CC50 of more than 100000 nM. In addition, in data set [3], the selectivity ratio is more than 200. The EC50 turned out to be 300 nM in data set [4]; 310 nM in data set [5]; 370 nM in data set [6]; 380 nM in data set [7]; 440 nM in [1].
In the case of `CC1(C)CN=C2c3ccccc3SC(=N)N2C1`, the EC50 in data set [1] came out at 240 nM.
Take `CC(=O)Nc1cccc(-c2ccc3c(c2)SC(=N)N2CCCN=C32)c1`: the EC50 in data set [1] is more than 10000 nM.
The same measure, in the same setting: to `N=C1Sc2cc(-c3cccc4ccccc34)ccc2C2=NCCCN12` belongs 390 nM.
Turning to `CSc1ccc(-c2ccc3c(c2)SC(=N)N2CCCN=C32)cc1`, the EC50 in data set [1] worked out at 200 nM.
Take `N=C1Sc2cc(-n3ccnc3)ccc2C2=NCCCN12`: in data set [1], the EC50 turned out to be 5120 nM.
`N=C1Sc2cc(Br)ccc2C2=NCC3(CCN(C(N)=O)CC3)CN12`: the EC50 in data set [1] is more than 10000 nM.
With `COc1cc(-c2ccc3c(c2)SC(=N)N2CCCN=C32)cc(OC)c1OC`, the EC50 in data set [1] is 250 nM.
Turning to `COc1ccc(Cl)cc1-c1ccc2c(c1)SC(=N)N1CCCN=C21`, the EC50 in data set [1] was 480 nM.
With `CC(C)Oc1cccc(-c2ccc3c(c2)SC(=N)N2CCCN=C32)c1`, in data set [1], the EC50 came to 320 nM.
As to `N=C1Sc2cc(-c3ccc4c(c3)OCO4)ccc2C2=NCCCN12`, the Ratio EC50 in data set [8] came out at 3; in data set [9] it was 2; in data set [10], 3; in data set [11], 2. The concentration giving a half-maximal response (EC50) in data set [4] worked out at 100 nM; in data set [5] it was 140 nM; in data set [6] it was 130 nM; in [7] it was 230 nM; in data set [1] it was 150 nM.
Take `COC(=O)c1ccc(-c2ccc3c(c2)SC(=N)N2CCCN=C32)cc1`: the EC50 in data set [1] was 810 nM.
On to `N#Cc1ccc(-c2ccc3c(c2)SC(=N)N2CCCN=C32)cc1`, for which, in data set [1], the EC50 amounted to 440 nM.
Turning to `CC(O)c1cccc(-c2ccc3c(c2)SC(=N)N2CCCN=C32)c1` (racemic), in data set [1], the EC50 is 1190 nM.
Consider `CS(=O)(=O)N1CCC2(CC1)CN=C1c3ccc(Br)cc3SC(=N)N1C2`, for which the EC50 in data set [1] turned out to be 1810 nM.
Regarding `N=C1Sc2cc(Br)ccc2C2=NCC3(CCCCC3)CN12`, the EC50 in data set [1] amounted to 250 nM.
With `N=C1Sc2cc(-c3cc4ccccc4o3)ccc2C2=NCCCN12`, the EC50 in [1] was found to be 200 nM.
`N=C1Sc2cc(-c3cccnc3)ccc2C2=NCCCN12`: the EC50 in [1] came out at 450 nM.
As for `N=C1Sc2cc(-c3ccc(C(F)(F)F)cc3)ccc2C2=NCCCN12`, the EC50 in [1] was 550 nM.
Regarding `N=C1Sc2cc(Br)ccc2C2=NCC3(CCOCC3)CN12`, in data set [1], the EC50 worked out at 1730 nM.
For the compound `COc1ccccc1-c1ccc2c(c1)SC(=N)N1CCCN=C21`, the EC50 in data set [1] worked out at 410 nM.
On to `N=C1Sc2cc(Br)ccc2C2=NCCCN12`, for which the EC50 in data set [1] was determined as 250 nM.
As for `COc1ccc(-c2ccc3c(c2)SC(=N)N2CCCN=C32)cc1OC`, the EC50 in data set [1] amounted to 270 nM.
On to `CS(=O)(=O)Nc1cccc(-c2ccc3c(c2)SC(=N)N2CCCN=C32)c1`, for which the EC50 in [1] is more than 10000 nM.
As to `COC(=O)N1CCC2(CC1)CN=C1c3ccc(Br)cc3SC(=N)N1C2`, the EC50 in [1] is 440 nM.
`N=C1Sc2cc(-c3ccc(OC(F)(F)F)cc3)ccc2C2=NCCCN12`: in [1], the EC50 amounted to 380 nM.
As to `COc1ccc(-c2ccc3c(c2)SC(=N)N2CCCN=C32)cc1`, the EC50 in data set [1] is 240 nM.
